The nature of series [1]: Plasma concentration in Balb/c mouse at 2 mg/kg, sc administered as single dose using MC/EtOH formulation measured at 1 hr by LC-MS/MS analysis. The class given is ADME, organism-based. A digest of the protocol: (§1)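 Female Balb/c mice, fasted 8 h with free water, given a single dose in 0.1 mL vehicle: EO-33 dissolved in EtOH, then aqueous 0.4% methylcellulose added to a final 8% EtOH. Sacrificed under isoflurane at 1, 3, 7, 12 and 24 h (2–3 mice/group). Cardiac blood collected into K-EDTA and plasma stored at −80 °C. LC-MS/MS on 100 µL plasma. AUC0-24h taken from the five time points.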

A short description of series [2]: Toxicity in nu/nu Br athymic mouse xenografted with human […]-stimulated MCF7 cells assessed as effect on kidneys at 30 mg/kg, sc administered 6 days per week […] using MC/EtOH formulation measured 3 hrs post-last dose by necropsy analysis. The class given is organism-based. The conditions noted are these: in vivo. The essentials: (§2)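 MCF-7 cells (grown in DME-F12 with 5% FBS and 1 nM estradiol) inoculated SC at 4.1 x 10^6 cells in 30% Matrigel into both flanks of bilaterally ovariectomized nude mice, three days after surgery; E2S 50 µg/mouse SC three times weekly. Test agent SC 6 days/week in 0.1 mL MC:EtOH (92:8) for 28 days; vehicle-only controls. Mice weighed and killed 3 h after last dose; livers removed.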

For series [3], the system named is Mus musculus. Description: In vivo inhibition of STS in ovariectomized Balb/c mouse assessed as reduction in E1S-stimulated uterus weight at 30 mg/kg, sc administered twice daily starting from day 2 to day 10 using MC/EtOH formulation and E1S addition on day 5 to 10 measured on day 11 relative to control. The class given is functional. The essentials:
(§3)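 Female Balb/c mice (15–20 g) ovariectomized under isoflurane, 5/group. Inhibitor given SC in 0.1 mL MC:EtOH (92:8) on days 2–10. E1S (2 µg/mouse, BID) or E1 (0.06 µg/mouse, ID) given SC on days 5–10. Vehicle controls included. Uterus dissected and weighed on day 11. Means ± SEM.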

A short description of series [4]: Toxicity in nu/nu Br athymic mouse xenografted with human […] MCF7 cells assessed as effect on body weight at 30 mg/kg, sc administered 6 days per week for […] using MC/EtOH formulation measured 3 hrs post-last dose. In kind it is organism-based. To be noted: in vivo. The essentials: as §2
A short description of series [5]: Plasma concentration in Balb/c mouse at 10 mg/kg, sc administered as single dose using MC/EtOH formulation measured after 24 hrs by LC-MS/MS analysis. The class given is ADME, organism-based. The essentials:
as §1

The nature of series [6]: AUC (0 to 24 hrs) in Balb/c mouse at 30 mg/kg, sc administered as single dose using MC/EtOH formulation by LC-MS/MS analysis. In kind it is ADME, organism-based. Also noted: dose 30 mg/kg, time < 24 hr, route subcutaneous. The conditions noted are these: in vivo. A digest of the protocol:
as §1

The test system of series [7] is Mus musculus. Description: In vivo inhibition of STS in ovariectomized Balb/c mouse assessed as reduction in E1S-stimulated uterus weight at 15 mg/kg, sc administered twice daily starting from day 2 to day 10 using MC/EtOH formulation and E1S addition on day 5 to 10 measured on day 11 relative to control. In kind it is functional. The essentials: as §3
The nature of series [8]: AUC (0 to 24 hrs) in Balb/c mouse assessed as (4-(((furan-2-ylmethyl)((5-methylthiophen-2-yl)methyl)amino)methyl)phenyl)(7-hydroxy-3,4-dihydroisoquinolin-2(1H)-yl)methanone level at 30 mg/kg, sc administered as single dose using MC/EtOH formulation by LC-MS/MS analysis. The class given is ADME, organism-based. Also noted: time < 24 hr, dose 30 mg/kg, route subcutaneous. The conditions noted are these: in vivo.

Series [9] in a line: Hepatotoxicity in ovariectomized-induced C57BL/6 mouse model of osteoporosis assessed as effect on liver weight at 30 mg/kg, sc administered 6 days per week for 70 days using MC/EtOH formulation measured post last dose by necropsy analysis. In kind it is toxicity, organism-based. To be noted: in vivo.
Series [10] in a line: Plasma concentration in Balb/c mouse at 30 mg/kg, sc administered as single dose using MC/EtOH formulation measured at 1 hr by LC-MS/MS analysis. The class given is ADME, organism-based. The essentials:
as §1

Series [11] can be described thus: AUC (0 to 24 hrs) in Balb/c mouse at 30 mg/kg, po administered via gavage as single dose using MC/EtOH formulation by LC-MS/MS analysis. The class given is ADME, organism-based. Also noted: time < 24 hr, dose 30 mg/kg, route oral. To be noted: in vivo. A digest of the protocol: as §1
Series [12] has as its system Mus musculus. As to the kind of experiment: Estrogenic activity in ovariectomized-induced C57BL/6 mouse model of osteoporosis assessed as stimulation of uterus weight at 30 mg/kg, sc administered 6 days per week for 70 days using MC/EtOH formulation measured post last dose by necropsy analysis. To be noted: in vivo. In kind it is ADME, organism-based.
Series [13] is described as follows: Toxicity in nu/nu Br athymic mouse xenografted with human […]-stimulated MCF7 cells assessed as effect on liver weight at 30 mg/kg, sc administered 6 days per week […] using MC/EtOH formulation measured 3 hrs post-last dose. In kind it is organism-based. To be noted: in vivo. The essentials:
as §2

In series [14] the test system is Mus musculus. As to the kind of experiment: Ex vivo inhibition of STS in ovariectomized Balb/c mouse liver homogenates assessed as reduction in transformation of [3H]-E1S into [3H]-E1 at 30 mg/kg, sc administered twice daily starting from day 2 to day 10 using MC/EtOH formulation and E1S addition on day 5 to 10 measured on day 11 by liquid scintillation counting method relative to control. The class given is functional. A digest of the protocol:
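Livers collected on day 11 from the OVX Balb/c uterotrophic protocol and homogenized in cold pH 7.4 phosphate buffer with protease inhibitors. 2000 g supernatant, 100 or 500 µg protein, incubated with [3H]-E1S/E1S (final 1 µM) in PBS for 2 h at 37 °C. Xylene extraction, then scintillation counting of both phases. Result given as % E1 formed. Triplicate.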

Series [15] concerns Mus musculus. Description: Osteogenic activity in ovariectomized-induced C57BL/6 mouse model of osteoporosis assessed as recovery of tibia weight at 30 mg/kg, sc administered 6 days per week for 70 days using MC/EtOH formulation relative to control. In kind it is functional. A digest of the protocol: (§4)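 Female C57BL/6 mice (63–70 days) ovariectomized under isoflurane; sham controls kept. 8/group, dosed SC in 0.1 mL MC:EtOH (92:8) for 70 days. Tibias excised and weighed (mg/g body weight). Calcium measured by ICP-MS after calcination at 600 °C for 6 h and HNO3 microwave digestion; expressed as mg/g tibia.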

Series [16] can be described thus: Plasma concentration in Balb/c mouse at 10 mg/kg, sc administered as single dose using MC/EtOH formulation measured after 7 hrs by LC-MS/MS analysis. In kind it is ADME, organism-based. A digest of the protocol:
as §1

Series [17] in a line: Plasma concentration in Balb/c mouse at 30 mg/kg, po administered via gavage as single dose using MC/EtOH formulation measured after 3 hrs by LC-MS/MS analysis. The class given is ADME, organism-based. A digest of the protocol: as §1
The subject of series [18] is Mus musculus. Description: Osteogenic activity in ovariectomized-induced C57BL/6 mouse model of osteoporosis assessed as recovery of tibia calcium content at 30 mg/kg, sc administered 6 days per week for 70 days using MC/EtOH formulation by Triple Quad ICP-MS analysis relative to control. The class given is functional. The essentials: as §4
Series [19] in a line: Plasma concentration in Balb/c mouse at 30 mg/kg, po administered via gavage as single dose using MC/EtOH formulation measured after 7 hrs by LC-MS/MS analysis. The class given is ADME, organism-based. The essentials:
as §1

A short description of series [20]: Plasma concentration in Balb/c mouse at 10 mg/kg, sc administered as single dose using MC/EtOH formulation measured after 3 hrs by LC-MS/MS analysis. The class given is ADME, organism-based. The essentials: as §1
The nature of series [21]: Toxicity in nu/nu Br athymic mouse xenografted with human […]-stimulated MCF7 cells assessed as effect on liver at 30 mg/kg, sc administered 6 days per week for […] using MC/EtOH formulation measured 3 hrs post-last dose by necropsy analysis. To be noted: in vivo. In kind it is organism-based. The essentials:
as §2

Consider one compound from ChEMBL document CHEMBL4396876, “Antisulfatase, Osteogenic, and Anticancer Activities of Steroid Sulfatase Inhibitor EO-33 in Mice” (J Med Chem, 2019).

Take `Cc1ccc(CN(Cc2ccc(C(=O)N3CCc4ccc(OS(N)(=O)=O)cc4C3)cc2)Cc2ccco2)s1`: the concentration at 1 h amounted to 681 ng/mL in series [1] and 2600 ng/mL in series [10]. The Activity result in series [2] is on record as “Non-Toxic”; in series [4] it was “Non-Toxic”; in [9], “Non-Toxic”; in the series on Mus musculus [12] it was “Non-Toxic”; in series [13], “Non-Toxic”; in the series on Mus musculus [15], 100%. Further, the Activity with Mus musculus [18] is 71%; in series [21], “Non-Toxic”. The inhibition in vivo at 30 mg/kg in the series on Mus musculus [3] was found to be 69%; with Mus musculus [14], 81%. This compound returned a concentration at 24 h in series [5] of 2 ng/mL. The figures for the AUC(0-t) at 24 h in series [6] and in series [11] were 13500 ng·h/mL and 878 ng·h/mL, respectively. The inhibition in vivo at 15 mg/kg with Mus musculus [7] is 49%. The AUC in series [8] was 269 ng·h/mL. Besides, the concentration at 7 h came out at 15 ng/mL in series [16] and 75 ng/mL in series [19]. For the same compound, the concentration at 3 h in [17] turned out to be 19 ng/mL; in [20], 398 ng/mL.
